According to ChEMBL document CHEMBL4334471, “Discovery of 1,8-disubstituted-[1,2,3]triazolo[4,5-c]quinoline derivatives as a new class of Hippo signaling pathway inhibitors” (Bioorg Med Chem Lett, 2019):
Active and inactive are the calls of the source. The calls are words filed in the database; no cut-off is given here.

Assays:
[1] = molecular target: MAP/microtubule affinity-regulating kinase 4 (Homo sapiens) (UniProt Q96L34); experiment: Inhibition of recombinant full length human MARK4 assessed as residual activity at 10 uM using KKKVSRSGLYRSPSMPENLNRPR as substrate incubated for 40 mins in presence of [gamma-33ATP by scintillation counting based radiometry assay relative to control
Chain of MAP/microtubule affinity-regulating kinase 4 (Homo sapiens) (Q96L34 whole entry): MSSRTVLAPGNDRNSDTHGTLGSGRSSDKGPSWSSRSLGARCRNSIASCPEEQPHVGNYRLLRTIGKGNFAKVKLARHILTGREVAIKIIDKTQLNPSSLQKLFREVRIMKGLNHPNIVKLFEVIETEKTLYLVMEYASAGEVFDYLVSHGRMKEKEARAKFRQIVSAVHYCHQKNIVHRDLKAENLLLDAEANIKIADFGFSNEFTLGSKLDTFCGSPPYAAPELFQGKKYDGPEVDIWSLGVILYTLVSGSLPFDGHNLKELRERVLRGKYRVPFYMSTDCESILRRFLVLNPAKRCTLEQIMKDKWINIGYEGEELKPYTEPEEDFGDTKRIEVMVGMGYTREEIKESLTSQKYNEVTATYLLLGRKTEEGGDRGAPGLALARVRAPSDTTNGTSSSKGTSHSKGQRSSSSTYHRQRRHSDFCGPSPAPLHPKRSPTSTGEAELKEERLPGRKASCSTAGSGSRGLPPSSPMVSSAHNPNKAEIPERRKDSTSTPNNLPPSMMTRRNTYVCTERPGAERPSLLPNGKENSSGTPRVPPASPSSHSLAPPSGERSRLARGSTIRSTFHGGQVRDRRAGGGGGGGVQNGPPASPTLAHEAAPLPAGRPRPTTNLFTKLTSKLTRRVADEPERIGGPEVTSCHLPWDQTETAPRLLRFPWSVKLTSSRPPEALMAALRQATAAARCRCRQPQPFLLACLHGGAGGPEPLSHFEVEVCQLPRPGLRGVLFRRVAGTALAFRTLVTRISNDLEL

[2] = molecular target: FKBP12A/mTOR (Homo sapiens) (UniProt P62942+P42345); experiment: Inhibition of recombinant full length human mTOR/FKBP12 assessed as residual activity at 10 uM measured after 40 mins in presence of [gamma33P]ATP by scintillation counting based radiometry assay relative to control; type: protein-complex assay
Chain of FKBP12A/mTOR (Homo sapiens) (P62942 2-108 limits assumed, other chains not shown): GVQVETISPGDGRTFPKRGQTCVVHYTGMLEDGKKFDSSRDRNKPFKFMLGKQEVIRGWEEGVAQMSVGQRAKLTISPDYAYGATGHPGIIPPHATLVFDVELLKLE

[3] = molecular target: Mitogen-activated protein kinase kinase kinase 11 (Homo sapiens) (UniProt Q16584); experiment: Inhibition of recombinant human MLK3 assessed as residual activity at 10 uM using by scintillation counting based radiometry assay relative to control
[4] = molecular target: CDC7/Cyclin B1 (Homo sapiens) (UniProt P14635+O00311); experiment: Inhibition of recombinant full length human CD7/CyclinB1 assessed as residual activity at 10 uM using Histone H1 as substrate incubated for 40 mins in presence of [gamma-33ATP] by scintillation counting based radiometry assay relative to control; type: protein-complex assay
Chain of CDC7/Cyclin B1 (Homo sapiens) (O00311 whole entry, looked up): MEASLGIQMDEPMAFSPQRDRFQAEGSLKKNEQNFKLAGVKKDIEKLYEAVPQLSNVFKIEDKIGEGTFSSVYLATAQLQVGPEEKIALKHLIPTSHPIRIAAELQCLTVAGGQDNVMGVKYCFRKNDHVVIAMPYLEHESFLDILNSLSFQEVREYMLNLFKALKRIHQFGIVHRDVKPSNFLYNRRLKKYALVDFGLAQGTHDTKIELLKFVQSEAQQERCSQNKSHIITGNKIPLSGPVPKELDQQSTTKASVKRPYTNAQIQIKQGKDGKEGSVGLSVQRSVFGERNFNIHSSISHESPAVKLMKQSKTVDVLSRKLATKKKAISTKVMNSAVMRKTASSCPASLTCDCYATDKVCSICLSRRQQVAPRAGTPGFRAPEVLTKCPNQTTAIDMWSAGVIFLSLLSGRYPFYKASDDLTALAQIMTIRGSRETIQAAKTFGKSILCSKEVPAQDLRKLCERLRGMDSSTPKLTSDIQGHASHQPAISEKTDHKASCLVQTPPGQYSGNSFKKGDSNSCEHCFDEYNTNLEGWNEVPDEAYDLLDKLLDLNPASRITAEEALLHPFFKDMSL
Chain of CDC7/Cyclin B1 (Homo sapiens) (P14635 whole entry, looked up): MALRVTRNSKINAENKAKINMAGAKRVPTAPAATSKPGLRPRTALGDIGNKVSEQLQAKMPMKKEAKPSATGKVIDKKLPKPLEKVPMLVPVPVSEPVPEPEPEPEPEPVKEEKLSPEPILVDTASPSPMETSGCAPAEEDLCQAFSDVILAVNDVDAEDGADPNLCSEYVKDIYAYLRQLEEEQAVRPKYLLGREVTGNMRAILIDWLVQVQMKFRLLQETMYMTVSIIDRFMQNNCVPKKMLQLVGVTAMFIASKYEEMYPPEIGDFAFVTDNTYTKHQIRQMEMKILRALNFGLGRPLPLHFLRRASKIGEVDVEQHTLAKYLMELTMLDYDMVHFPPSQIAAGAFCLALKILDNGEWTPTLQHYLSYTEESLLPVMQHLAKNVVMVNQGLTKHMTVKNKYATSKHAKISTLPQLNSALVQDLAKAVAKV

[5] = molecular target: MAP kinase-interacting serine/threonine-protein kinase 2 (Homo sapiens) (UniProt Q9HBH9); experiment: Inhibition of recombinant human MNK2 assessed as residual activity at 10 uM using myelin basic protein as substrate incubated for 40 mins in presence of [gamma-33ATP by scintillation counting based radiometry assay relative to control
[6] = molecular target: Ephrin type-A receptor 1 (Homo sapiens) (UniProt P21709); experiment: Inhibition of recombinant human EphA1 (568 to end residues) assessed as residual activity at 10 uM using KKKSPGEYVNIEF as substrate at 40 mins in presence of [gamma-33ATP] by scintillation counting based radiometry assay relative to control
Chain of Ephrin type-A receptor 1 (Homo sapiens) (P21709 whole entry, the tested form may be a part): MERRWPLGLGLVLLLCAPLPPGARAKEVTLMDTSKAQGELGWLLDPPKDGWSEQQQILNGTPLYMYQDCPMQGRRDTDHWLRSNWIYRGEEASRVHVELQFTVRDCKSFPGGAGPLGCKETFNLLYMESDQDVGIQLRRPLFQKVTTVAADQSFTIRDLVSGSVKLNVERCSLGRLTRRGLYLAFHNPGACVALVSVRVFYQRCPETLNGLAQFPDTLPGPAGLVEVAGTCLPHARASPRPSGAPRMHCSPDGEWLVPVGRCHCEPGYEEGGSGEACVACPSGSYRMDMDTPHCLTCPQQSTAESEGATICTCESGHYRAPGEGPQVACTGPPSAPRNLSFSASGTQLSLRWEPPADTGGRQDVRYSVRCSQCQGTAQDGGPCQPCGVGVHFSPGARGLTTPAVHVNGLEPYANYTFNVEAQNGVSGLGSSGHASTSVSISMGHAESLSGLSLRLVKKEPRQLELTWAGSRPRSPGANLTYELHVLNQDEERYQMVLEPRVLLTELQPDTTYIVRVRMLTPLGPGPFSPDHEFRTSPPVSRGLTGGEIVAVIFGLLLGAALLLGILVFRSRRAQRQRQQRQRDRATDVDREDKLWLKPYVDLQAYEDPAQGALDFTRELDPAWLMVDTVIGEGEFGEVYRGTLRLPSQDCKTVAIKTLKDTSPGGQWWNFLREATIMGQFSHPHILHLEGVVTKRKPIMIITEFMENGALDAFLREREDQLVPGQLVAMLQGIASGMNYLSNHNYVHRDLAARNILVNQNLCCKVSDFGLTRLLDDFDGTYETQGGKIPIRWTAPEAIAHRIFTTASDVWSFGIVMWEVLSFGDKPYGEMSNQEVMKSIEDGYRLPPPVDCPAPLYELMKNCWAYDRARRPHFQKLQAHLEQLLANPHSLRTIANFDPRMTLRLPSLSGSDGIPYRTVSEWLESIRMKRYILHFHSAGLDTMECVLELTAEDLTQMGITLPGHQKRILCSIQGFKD

[7] = molecular target: Serine/threonine-protein kinase VRK2 (Homo sapiens) (UniProt Q86Y07); experiment: Inhibition of recombinant human VRK2 (1 to 336 residues) assessed as residual activity at 10 uM using casein as substrate incubated for 40 mins in presence of [gamma33P]ATP by scintillation counting based radiometry assay relative to control
[8] = molecular target: Dual specificity protein kinase CLK2 (Homo sapiens) (UniProt P49760); experiment: Inhibition of recombinant human CLK2 (138 to end residues) assessed as residual activity at 10 uM using YRRAAVPPSPSLSRHSSPHQS(p)EDEEE as substrate incubated 40 mins in presence of [gamma-33ATP] by scintillation counting based radiometry assay relative to control
[9] = molecular target: Serine/threonine-protein kinase SIK2 (Homo sapiens) (UniProt Q9H0K1); experiment: Inhibition of recombinant human SIK2 (1 to 276 residues) assessed as residual activity at 10 uM using KKKVSRSGLYRSPSMPENLNRPR as substrate incubated for 40 mins in presence of [gamma33P]ATP by scintillation counting based radiometry assay relative to control
[10] = molecular target: CDK7/Cyclin H/MNAT1 (Homo sapiens) (UniProt P51946+P50613+P51948); experiment: Inhibition of recombinant full length human CDK7/cyclinH/MAT1 assessed as residual activity at 10 uM using peptide as substrate incubated for 40 mins in presence of [gamma-33ATP] by scintillation counting based radiometry assay relative to control; type: protein-complex assay
[11] = molecular target: Activin receptor type-1-like (Homo sapiens) (UniProt P37023); experiment: Inhibition of recombinant human ALK1 (142 to end residues) assessed as residual activity at 10 uM using casein as substrate incubated for 40 mins in presence of [gamma-33ATP] by scintillation counting based radiometry assay relative to control
Chain of Activin receptor type-1-like (Homo sapiens) (P37023 whole entry): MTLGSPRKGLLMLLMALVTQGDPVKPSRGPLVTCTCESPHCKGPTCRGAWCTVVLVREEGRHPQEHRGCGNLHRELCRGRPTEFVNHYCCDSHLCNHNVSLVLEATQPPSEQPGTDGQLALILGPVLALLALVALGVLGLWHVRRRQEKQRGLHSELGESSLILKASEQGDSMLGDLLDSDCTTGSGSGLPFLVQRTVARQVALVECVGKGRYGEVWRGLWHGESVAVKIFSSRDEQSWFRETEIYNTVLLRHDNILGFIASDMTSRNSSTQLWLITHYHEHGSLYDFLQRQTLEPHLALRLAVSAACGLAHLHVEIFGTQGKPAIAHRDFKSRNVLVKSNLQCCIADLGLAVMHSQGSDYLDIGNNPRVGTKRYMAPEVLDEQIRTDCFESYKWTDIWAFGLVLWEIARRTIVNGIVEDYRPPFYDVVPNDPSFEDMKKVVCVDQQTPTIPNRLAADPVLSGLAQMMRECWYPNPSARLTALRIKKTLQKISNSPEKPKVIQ

[12] = species: Mus musculus; experiment: Inhibition of recombinant full length mouse PI3K p110/p65 assessed as residual activity at 10 uM using phosphatidylinositol-4, 5-bisphosphate as substrate incubated for 40 mins in presence of [gamma33P]ATP by scintillation counting based radiometry assay relative to control
[13] = molecular target: Serine/threonine-protein kinase pim-1 (Homo sapiens) (UniProt P11309); experiment: Inhibition of recombinant full length human Pim1 assessed as residual activity at 10 uM using KKRNRTLTV as substrate incubated for 40 mins in presence of [gamma33P]ATP by scintillation counting based radiometry assay relative to control
Chain of Serine/threonine-protein kinase pim-1 (Homo sapiens) (P11309 whole entry, looked up): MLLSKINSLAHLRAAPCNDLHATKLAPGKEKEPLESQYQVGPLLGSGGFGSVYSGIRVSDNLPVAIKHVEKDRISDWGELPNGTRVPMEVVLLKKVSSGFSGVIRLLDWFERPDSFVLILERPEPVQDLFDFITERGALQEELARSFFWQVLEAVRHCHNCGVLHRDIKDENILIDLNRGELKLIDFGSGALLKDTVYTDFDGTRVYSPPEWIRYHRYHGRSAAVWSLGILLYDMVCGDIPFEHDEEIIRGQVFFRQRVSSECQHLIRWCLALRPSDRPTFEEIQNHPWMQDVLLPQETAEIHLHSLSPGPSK

[14] = molecular target: Calcium/calmodulin-dependent protein kinase type IV (Homo sapiens) (UniProt Q16566); experiment: Inhibition of recombinant full length human CaMK4 assessed as residual activity at 10 uM using […] incubated for 40 mins in presence of [gamma-33ATP] by scintillation counting based radiometry assay relative to control
Chain of Calcium/calmodulin-dependent protein kinase type IV (Homo sapiens) (Q16566 whole entry, the tested form may be a part): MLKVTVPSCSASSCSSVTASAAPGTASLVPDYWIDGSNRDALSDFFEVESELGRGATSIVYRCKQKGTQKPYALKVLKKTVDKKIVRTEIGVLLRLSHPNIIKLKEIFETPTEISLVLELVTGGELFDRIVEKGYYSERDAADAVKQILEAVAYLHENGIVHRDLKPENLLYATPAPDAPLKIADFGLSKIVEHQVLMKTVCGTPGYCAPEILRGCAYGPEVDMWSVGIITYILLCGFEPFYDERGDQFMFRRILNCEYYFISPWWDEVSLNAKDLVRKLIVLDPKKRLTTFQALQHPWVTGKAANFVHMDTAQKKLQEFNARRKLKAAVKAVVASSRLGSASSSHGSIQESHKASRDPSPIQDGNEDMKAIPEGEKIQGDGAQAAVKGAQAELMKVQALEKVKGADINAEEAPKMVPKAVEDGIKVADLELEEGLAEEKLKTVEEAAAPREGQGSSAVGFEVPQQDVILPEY

[15] = molecular target: Tau-tubulin kinase 1 (Homo sapiens) (UniProt Q5TCY1); experiment: Inhibition of recombinant human TTBK1 (1 to 479 residues) assessed as residual activity at 10 uM using casein as substrate incubated for 40 mins in presence of [gamma33P]ATP by scintillation counting based radiometry assay relative to control
[16] = molecular target: Tyrosine-protein kinase TXK (Homo sapiens) (UniProt P42681); experiment: Inhibition of recombinant human Txk (256 to end residues) assessed as residual activity at 10 uM using GEEPLYWSFPAKKK as substrate incubated for 40 mins in presence of [gamma33P]ATP by scintillation counting based radiometry assay relative to control
[17] = molecular target: Transcriptional coactivator YAP1 (Homo sapiens) (UniProt P46937); experiment: Induction of YAP nuclear translocation in human A549 cells at 10 uM incubated for 8 hrs by immunofluorescence based confocal microscopy; type: cell-based
Chain of Transcriptional coactivator YAP1 (Homo sapiens) (P46937 whole entry): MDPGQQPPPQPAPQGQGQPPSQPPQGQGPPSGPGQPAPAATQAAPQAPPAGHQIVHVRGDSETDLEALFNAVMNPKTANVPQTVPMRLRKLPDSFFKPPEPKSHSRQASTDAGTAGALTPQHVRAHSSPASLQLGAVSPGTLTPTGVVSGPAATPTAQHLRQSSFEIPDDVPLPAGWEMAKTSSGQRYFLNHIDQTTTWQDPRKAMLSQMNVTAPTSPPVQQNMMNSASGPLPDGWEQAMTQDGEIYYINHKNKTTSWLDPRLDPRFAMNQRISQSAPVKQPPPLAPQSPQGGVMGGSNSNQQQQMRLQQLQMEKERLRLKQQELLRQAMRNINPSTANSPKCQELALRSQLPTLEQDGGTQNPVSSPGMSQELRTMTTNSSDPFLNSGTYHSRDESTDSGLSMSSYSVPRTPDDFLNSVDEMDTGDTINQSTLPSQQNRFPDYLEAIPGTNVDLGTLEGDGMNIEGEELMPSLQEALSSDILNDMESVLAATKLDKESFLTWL
Procedure, shortened: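 A549-CTGF reporter cells were treated for 8 h at 10 µM, with 0.1% DMSO as vehicle control. Cells were then fixed, permeabilized and probed with anti-YAP antibody. DAPI stained the nuclei, and YAP localization was imaged by immunofluorescence.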

[18] = molecular target: Tyrosine-protein kinase Lyn (Homo sapiens) (UniProt P07948); experiment: Inhibition of recombinant human Lyn assessed as residual activity at 10 uM using poly(Glu, Tyr) 4:1 as substrate after 40 mins in presence of [gamma-33ATP] by scintillation counting based radiometry assay relative to control
[19] = species: Mus musculus; experiment: Inhibition of recombinant full length mouse PI3K p110/p85 assessed as residual activity at 10 uM using phosphatidylinositol-4, 5-bisphosphate as substrate incubated for 40 mins in presence of [gamma33P]ATP by scintillation counting based radiometry assay relative to control
[20] = molecular target: Tyrosine-protein kinase Yes (Homo sapiens) (UniProt P07947); experiment: Inhibition of recombinant full-length human Yes assessed as residual activity at 10 uM using poly(Glu, Tyr) 4:1 as substrate incubated for 40 mins in presence of [gamma33P]ATP by scintillation counting based radiometry assay relative to control
[21] = molecular target: Serine/threonine-protein kinase mTOR (Homo sapiens) (UniProt P42345); experiment: Inhibition of recombinant full length human mTOR assessed as residual activity at 10 uM measured after 40 mins in presence of [gamma33P]ATP by scintillation counting based radiometry assay relative to control

With `C[C@@H](c1ccccc1)n1nnc2cnc3ccc(-c4cnc5[nH]ccc5c4)cc3c21` the Activity [1] was 89%, the Activity [2] was -1% and the Activity [3] was 73%. The Activity [4] was 63%, the Activity [5] was 84% and the Activity [6] was 91%. It also gave an Activity [7] of 80%, an Activity [8] of 30% and an Activity [9] of 7%. It also gave an Activity [10] of 80%, an Activity [11] of 78% and an Activity [12] of 14%. It also gave an Activity [13] of 68%, an Activity [14] of 39% and an Activity [15] of 91%. For the same compound, the Activity [16] was 23%, the Activity [17] was “Active” and the Activity [18] was 3%. The Activity [19] was 4 to 12%, the Activity [20] was 3% and the Activity [21] was -7%.
